The full list was thinned out, with hits kept by preference.
INS promoter act: TRM-6 insulin promoter activation; TRM-6 cells (human fetal islet line), insulin promoter eGFP reporter, imaging; plate-scaled: unstimulated 0, stimulated control 100; activation, % at 2 µM; 130,000 compounds, 0.81% hits;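 active = activation at 2 µM above a set limit, confirmed on inspection of the cell images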;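 also: share of cells whose green reporter signal exceeds an intensity cutoff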
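Material: TRM-6 insulin promoter–eGFP reporter cells. Buffer or medium: Low-glucose (5.5 mM) medium with tamoxifen. Probe or stimulus: tamoxifen at 0.75 µM added at seeding for reporter induction. Times: tamoxifen pre-incubation 15 h overnight, then compound exposure 48 h at 37 °C. Detection: high-content imaging of fixed cells with Hoechst nuclear stain.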
The depositor's hits bear a star; [ ] = dose if it differs, or a comment.

SMILES	INS promoter act
C/C(=N\NC(=O)CSc1nc(C)cc(C)n1)c1cccs1	-3
O=C(O)CCCC(=O)N1CCc2cc(S(=O)(=O)NCc3ccc(F)cc3)ccc21	0
COc1ccc2cnn(CCOc3cc(C)ccc3C(C)C)c(=O)c2c1OC	-6
CC1CCCCN1C(=O)c1ccc(NC(=O)c2ccccc2Cl)cc1 (stereo not drawn)	-2
O=C(NCC1CCCO1)NC1CCCCC1 (stereo not drawn)	-7
CCOC(=O)c1c(C)[nH]c(C)c1C(=O)Cn1nnc(-c2ccccc2C)n1	40
NS(=O)(=O)c1ccc(CNS(=O)(=O)c2cc(C(=O)O)ccc2Cl)cc1	-6
c1cnc(N2CCN(Cc3ccc4c(c3)OCO4)CC2)nc1	314*
Cn1c(SCc2ccccc2)nnc1-c1ccncc1	0
O=C(NCc1ccccn1)c1c(Cl)cccc1Cl	-7
CCOc1cccc(N2C(=O)CC(N3CCN(c4ccc(S(=O)(=O)CC)cc4)CC3)C2=O)c1 (stereo not drawn)	80*
CC1(C)NC(=O)N(CC(O)COc2ccccc2-c2ccccc2)C1=O (stereo not drawn)	-7
COc1cc(-c2nc(S(=O)(=O)c3ccc(Cl)cc3)c(N3CCOCC3)o2)cc(OC)c1OC	114
Cc1cccc(NC(=O)CSc2nnc(NC(=O)c3ccc(S(=O)(=O)N4CCOCC4)cc3)s2)c1C	0
O=C(NC1CCCc2ccccc21)C1CCN(S(=O)(=O)c2cnc[nH]2)CC1 (stereo not drawn)	156
Cc1ccc(N=Nc2c(N)nn3c(C)cc(C)nc23)cc1	-82
Cn1c2ccccc2n2c(=O)c(Cl)c(-c3ccccc3)c(C#N)c12	-8
O=C(Nc1cccc2ccccc12)N1CCOCC1	3
CCCCNCCCOc1cccc(Cl)c1Cl	-3
N#CCCn1cc(/C=C2\NC(=S)N(c3ccccc3)C2=O)c(-c2ccc(-c3ccccc3)cc2)n1	6
O=C(O)c1cccc(NS(=O)(=O)c2cccc3nsnc23)c1	-7
CC(C)c1cc(NC(=O)CSc2nnc(-c3ccccc3F)n2C)on1	-6
CCCC1=C(C(=O)OCC)C(c2c(C)nn(-c3ccccc3)c2Cl)C(C#N)=C(N)O1 (stereo not drawn)	3
CCn1ncc(C2=NOC(C(=O)Nc3cc(OC)c(Cl)cc3OC)C2)c1C (stereo not drawn)	9
CCOC(=O)N1CCN(C(=O)CSc2ccc(-c3ccccc3)nn2)CC1	3
SMILES	INS promoter act
O=C(c1cc2sccc2n1Cc1ccccc1)N1CCc2ccccc21	0
COc1ccc(Cn2c(-c3ccc(OC)cc3)nc3ccccc32)cc1	9
Cn1ncc2c(NNC(=O)c3ccccc3Cl)ncnc21	-6
CCn1nc(C(=O)Nc2nc3ccccc3[nH]2)c2ccccc2c1=O	108
CCOC(=O)N1CCC(NC(=O)CCc2c(C)nc3c(c(C)nn3C(C)(C)C)c2C)CC1	4
Cc1onc(-c2ccccc2)c1C(=O)N1CCN(C)CC1	100*
NC(=O)C1(N2CCCCC2)CCN(C(=O)c2cccn3c(=O)c4cc(Cl)ccc4nc23)CC1	150*
CCOC(=O)c1ccccc1NC(=O)Cn1cnc2c(cnn2-c2ccc(OC)cc2)c1=O	-75
c1cncc(Nc2nc(-c3ccncc3)cs2)c1	-4
CCSc1ccc(NC(=O)c2cccnc2)cc1	5
CCC(=O)Nc1ccc(/C(C)=N\NC(=O)c2ccc(OC)cc2)cc1	8
Cc1ccnc2nc(C(=O)OCCOc3ccc(F)cc3)nn12	133
OC(COCc1ccc2c(c1)OCO2)CN1CCN(Cc2ccccc2)CC1 (stereo not drawn)	9
O=C(C1CCC(CNc2nc(=S)[nH]c3ccccc23)CC1)N1CCN(c2ccc(F)cc2)CC1 (stereo not drawn)	8
Nc1nncn1C(=O)CCCN1C(=O)c2ccccc2C1=O	269
O=C(CSc1nnc(-c2cccs2)o1)NCC1CN(Cc2ccccc2)CCO1 (stereo not drawn)	76*
Cc1ccc(C2C(C#N)=C(N)SC(N)=C2C#N)c(C)c1	-4
Cc1ccc(NC(=S)NNC(=O)c2ccco2)cc1	9
CS(=O)(=O)N1CCC(C(=O)N2CCN(Cc3ccccc3)CC2)CC1	438*
O=C(c1cc(Sc2cccc(Cl)c2)nc2ccccc12)N1CCN(c2ccccn2)CC1	136
CCN1CCN(c2nc(Nc3cccc(C)c3)nc(N)c2[N+](=O)[O-])CC1	8
CCSc1nc2cc(OC)c(OC)cc2c(=O)n1CC	113
CCOC(=O)c1cc2sc(C)cc2n1CC(=O)NCc1ccc(F)cc1	-82
CCOC(=O)c1cc2sccc2n1CC(=O)C(C)(C)C	213*
CC(=O)OCC1OC(OC(C)=O)C(NC(=O)c2cccnc2)C(OC(C)=O)C1OC(C)=O (stereo not drawn)	-100
SMILES	INS promoter act
COc1ccccc1-c1nc(S(=O)(=O)c2ccc(Cl)cc2)c(N(C)C)o1	471*
CCCCc1ccc(C2C(C#N)=C(N)SC(N)=C2C#N)s1	275*
CN(CC(=O)Nc1ccc(S(=O)(=O)N2CCCC2)cc1)CC(=O)Nc1cccc(F)c1	220*
CC(C)CC(NC=C1C(=O)OC(C)(C)OC1=O)C(=O)O (stereo not drawn)	0
CCNC(=O)NC(=O)C(C)OC(=O)C1CCN(S(=O)(=O)c2ccc(C)c(C)c2)CC1 (stereo not drawn)	108
Cc1c(Cl)c(-c2n[nH]c(=S)n2Cc2ccco2)nn1C	8
COc1ccccc1Nc1cc(C(=O)N2CCc3ccccc3C2)c2ccccc2n1	8
COc1ccc(N2CCN(C(=O)CN(c3ccccc3)S(=O)(=O)c3ccc(OC)cc3)CC2)cc1	80*
CCOC(=O)c1c(NC(=O)CN2CCN(C(=O)c3ccco3)CC2)sc2c1CCCC2	319
CCCC(=O)Nc1ccc(Br)c(Cl)c1	443*
Cn1nc(-c2ccccc2)c2nc3ccccc3nc21	150*
COc1ccc(Cl)cc1NC(=S)N(CCN1CCOCC1)C1CCN(C(C)=O)CC1	-7
CN(C)S(=O)(=O)c1ccc(C(=O)Nc2ccccc2F)cc1	7
O=C(CCc1nc2ccccc2[nH]c1=O)OCC(=O)c1ccc(Cl)cc1	-3
Cc1nc2ccc(Cl)cc2c(-c2ccccc2F)c1CC(=O)O	9
CCC(=O)N1CCc2cc(S(=O)(=O)NCCCOC)ccc21	0
CS(=O)(=O)N1CCN(C2CCN(Cc3ccccc3)CC2)CC1	-3
Clc1cccc(N2CCN(c3nnnn3-c3ccccc3)CC2)c1	7
O=c1[nH]c2cc3c(cc2cc1CN(CCCO)Cc1nnnn1Cc1ccc(F)cc1)OCO3	0
Cc1ccc2cc(C(=O)O)c(C)nc2c1	3
O=C(Nc1cccnc1)C1CCCN1S(=O)(=O)c1ccc(Cl)c(Cl)c1 (stereo not drawn)	481*
COc1ccc(-c2ccc3c(n2)sc2c(=O)[nH]c(=O)[nH]c23)cc1OC	136
COc1ccc(NC(=O)/C(C#N)=C/c2ccc(OCc3ccccc3F)cc2)cc1	-7
O=C(CSc1nnc2n(C3CCCC3)c(=O)c3ccccc3n12)N1CCCCCC1	121*
COCCNC(=O)C(OC(=O)CC1Sc2ccccc2NC1=O)c1ccccc1 (stereo not drawn)	414*
SMILES	INS promoter act
COC(=O)C(C)n1cnc2c(nnn2-c2ccc(OC)cc2)c1=O (stereo not drawn)	-7
CCN1/C(=C\c2ccc3cc(C)ccc3[n+]2CC)Sc2cc(C)c(C)cc21	413*
CC1CCC(C(C)C)C(OC(=O)CSc2nnc(N)s2)C1 (stereo not drawn)	6
O=C(COc1ccc(Cl)cc1)N1CCN(C(=O)c2cccs2)CC1	-7
O=S(=O)(Nc1ccc(S(=O)(=O)N2CCCCC2)cc1)c1cccs1	-3
C=CCn1c(COc2cccc3cccnc23)nnc1SCC(=O)O	0
CCOC(=O)C1CCCN(C2CC(=O)N(c3ccccc3)C2=O)C1 (stereo not drawn)	0
CN1c2cccc3cccc(c23)N(C)C1(C)C	6
COc1ccc(NC(=O)/C=C/c2ccc(F)cc2)cn1	7
NS(=O)(=O)c1ccc(NC(=S)N2CCN(c3ccccc3Cl)CC2)cc1	-5

From PubChem
